Experimental data reported in the M2OR odorant receptor database.

Columns and labels:
Conditions in all cases: stereoisomer not certain
[1] = target: T1, UniProt Q8VG27
T1 sequence (whole entry): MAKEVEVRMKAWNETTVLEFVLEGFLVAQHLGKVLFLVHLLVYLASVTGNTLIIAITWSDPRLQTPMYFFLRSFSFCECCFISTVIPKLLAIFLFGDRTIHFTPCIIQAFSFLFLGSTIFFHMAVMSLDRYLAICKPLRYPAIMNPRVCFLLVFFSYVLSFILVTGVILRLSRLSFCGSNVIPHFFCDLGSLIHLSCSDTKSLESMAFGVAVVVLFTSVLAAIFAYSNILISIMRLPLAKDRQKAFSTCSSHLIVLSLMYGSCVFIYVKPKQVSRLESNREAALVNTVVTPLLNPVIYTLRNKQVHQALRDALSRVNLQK
Method in brief: (§1)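 Each entry records the cell line, G-protein, co-transfected protein and tags used. Methods varied with the source, often transient luciferase assays in mammalian cell lines. A receptor–molecule pair is called responsive (active) if the original authors judged its signal statistically different from baseline and non-responsive (inactive) otherwise.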

[2] = target: T2, UniProt Q8VG53
T2 sequence (whole entry): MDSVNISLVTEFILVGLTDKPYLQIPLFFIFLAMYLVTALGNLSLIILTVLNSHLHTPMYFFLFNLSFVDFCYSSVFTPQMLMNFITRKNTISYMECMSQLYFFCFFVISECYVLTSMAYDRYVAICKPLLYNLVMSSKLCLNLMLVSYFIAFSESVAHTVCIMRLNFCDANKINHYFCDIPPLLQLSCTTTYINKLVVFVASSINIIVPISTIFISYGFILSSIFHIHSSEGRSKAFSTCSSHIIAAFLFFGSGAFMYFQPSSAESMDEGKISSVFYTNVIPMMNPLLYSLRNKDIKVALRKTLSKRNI
Method in brief: as §1

[3] = target: T3, UniProt Q8VG64
T3 sequence (whole entry): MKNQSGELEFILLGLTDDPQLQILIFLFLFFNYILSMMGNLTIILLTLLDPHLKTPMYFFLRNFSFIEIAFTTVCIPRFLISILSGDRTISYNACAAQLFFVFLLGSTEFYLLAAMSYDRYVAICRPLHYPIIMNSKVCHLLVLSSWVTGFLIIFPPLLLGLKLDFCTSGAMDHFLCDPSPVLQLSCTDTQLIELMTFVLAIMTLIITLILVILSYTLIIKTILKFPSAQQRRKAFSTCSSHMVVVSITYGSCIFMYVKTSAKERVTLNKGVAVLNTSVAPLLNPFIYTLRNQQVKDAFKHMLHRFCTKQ
Method in brief: as §1

[4] = target: T4, UniProt Q8VGB9
T4 sequence (whole entry): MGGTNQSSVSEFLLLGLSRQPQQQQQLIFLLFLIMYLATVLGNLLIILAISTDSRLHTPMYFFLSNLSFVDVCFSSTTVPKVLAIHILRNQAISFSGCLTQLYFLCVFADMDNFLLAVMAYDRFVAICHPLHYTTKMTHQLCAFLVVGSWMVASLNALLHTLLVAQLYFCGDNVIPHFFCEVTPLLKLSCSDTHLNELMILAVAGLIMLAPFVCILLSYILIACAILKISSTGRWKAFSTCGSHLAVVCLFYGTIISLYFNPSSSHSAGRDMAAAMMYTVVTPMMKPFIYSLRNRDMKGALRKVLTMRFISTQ
Method in brief: as §1

[5] = target: T5, UniProt Q8VG49
T5 sequence (whole entry): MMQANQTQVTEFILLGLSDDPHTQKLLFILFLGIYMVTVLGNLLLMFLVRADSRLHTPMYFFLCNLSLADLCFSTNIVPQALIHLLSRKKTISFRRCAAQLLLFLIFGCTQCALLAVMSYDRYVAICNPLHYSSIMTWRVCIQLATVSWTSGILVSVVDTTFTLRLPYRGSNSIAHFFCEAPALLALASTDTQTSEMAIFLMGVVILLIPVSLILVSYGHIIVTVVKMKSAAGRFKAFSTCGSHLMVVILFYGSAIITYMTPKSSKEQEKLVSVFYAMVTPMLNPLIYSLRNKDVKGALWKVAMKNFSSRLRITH
Method in brief: as §1

[6] = target: T6, UniProt Q8VG77
T6 sequence (whole entry): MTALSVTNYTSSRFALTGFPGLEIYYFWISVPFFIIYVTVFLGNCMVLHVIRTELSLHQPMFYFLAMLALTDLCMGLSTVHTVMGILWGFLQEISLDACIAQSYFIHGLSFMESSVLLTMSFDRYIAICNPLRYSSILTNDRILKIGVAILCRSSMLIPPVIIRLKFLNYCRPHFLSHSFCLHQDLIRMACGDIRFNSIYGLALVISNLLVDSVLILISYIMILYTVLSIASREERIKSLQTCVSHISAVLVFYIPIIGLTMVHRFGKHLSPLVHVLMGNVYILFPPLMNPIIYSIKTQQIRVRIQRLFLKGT
Method in brief: as §1

[7] = target: T7, UniProt Q8VG96
T7 sequence (whole entry): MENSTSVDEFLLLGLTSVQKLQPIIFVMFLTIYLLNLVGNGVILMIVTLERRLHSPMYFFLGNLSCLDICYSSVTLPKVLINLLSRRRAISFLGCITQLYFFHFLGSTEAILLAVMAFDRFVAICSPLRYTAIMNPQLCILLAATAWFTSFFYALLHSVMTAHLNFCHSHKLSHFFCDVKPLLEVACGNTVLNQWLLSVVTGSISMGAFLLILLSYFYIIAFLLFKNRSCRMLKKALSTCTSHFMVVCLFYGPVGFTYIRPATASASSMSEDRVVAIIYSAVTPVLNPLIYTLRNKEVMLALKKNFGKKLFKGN
Method in brief: as §1

Measured: odorant receptor agonist call

CC1CCC(C(C)C)C(=O)C1 (stereo not drawn)
inactive: [1] | [2] | [3] | [4]

COc1ccccc1
inactive: [1] | [2] | [3] | [4]

CC(C)CCN
inactive: [1] | [2] | [3] | [4]

CC(C)=C1CCC(C)CC1=O (stereo not drawn)
inactive: [1] | [2] | [3] | [4]

CC1(C)CC(=O)CC(=O)C1
inactive: [1] | [2] | [3] | [4]

Cc1occc1SSc1ccoc1C
inactive: [1] | [2] | [3] | [4]

OCCCCCCCCCO
active: [3]
inactive: [1] | [2] | [4]

CCCCCC(=Cc1ccccc1)C(OC)OC
inactive: [1] | [2] | [3] | [4]

CCCCCCC(C)=O
inactive: [1] | [5] | [2] | [3] | [6] | [7] | [4]

CCCCCCC=CC=O
inactive: [1] | [2] | [3] | [4]

CCCO
inactive: [1] | [2] | [3] | [4]

Cc1ccc(OC(=O)C(C)C)cc1
inactive: [1] | [2] | [3] | [4]

CCN(CC)CC
inactive: [1] | [2] | [3] | [4]

CCCCCOC(=O)CCCCC
inactive: [1] | [5] | [2] | [3] | [6] | [7] | [4]

CC(=O)OC1(C)CCC23CC1C(C)(C)C2CCC3C (stereo not drawn)
inactive: [1] | [2] | [3] | [4]

CC(=O)OCc1ccccc1
inactive: [1] | [5] | [2] | [3] | [6] | [7] | [4]

CCOC(=O)C(C)C
inactive: [1] | [5] | [2] | [3] | [6] | [7] | [4]

C=CC(=C)CCC=C(C)CCC=C(C)C
inactive: [1] | [2] | [3] | [4]

CC(C)=CCCC(C)=CCOC(=O)C(C)C
inactive: [1] | [2] | [3] | [4]

CCCCCCCC(C)=O
inactive: [1] | [5] | [2] | [3] | [6] | [7] | [4]

CCCCCCCCCS
inactive: [1] | [2] | [3] | [6] | [7] | [4]
active: [5]

CCCCCC=O
inactive: [1] | [5] | [2] | [3] | [7] | [4]
active: [6]

C=CC(C)=CCC=C(C)CCC=C(C)C
inactive: [1] | [2] | [3] | [4]

CCCCCCC(C=O)=Cc1ccccc1
inactive: [1] | [2] | [3] | [4]

CCCCCC(C)O (stereo not drawn)
inactive: [1] | [2] | [3] | [4]

COc1nccnc1C
inactive: [1] | [2] | [3] | [4]

C=C(CC)CCCC(C)(C)O
inactive: [1] | [2] | [3] | [4]

Cc1ccc(C(C)C)c(O)c1
inactive: [1] | [2] | [3] | [4]

CCCCCCCCCCOC(C)=O
inactive: [2] | [3] | [4]
active: [1]

CCC=CCCCCC=O
inactive: [1] | [2] | [3] | [4]

c1ccc2ncccc2c1
inactive: [1] | [2] | [3] | [4]

CCC(C)c1nccnc1OC (stereo not drawn)
inactive: [1] | [2] | [3] | [4]

CCCCCOC(=O)CCC
inactive: [1] | [2] | [3] | [4]

Cc1ccc(C(C)C)cc1
inactive: [1] | [2] | [3] | [4]

C1CCOCC1
inactive: [1] | [2] | [3] | [4]

CCC(C)O (stereo not drawn)
inactive: [1] | [2] | [3] | [4]

CC=C(C)C=O
inactive: [1] | [2] | [3] | [4]

CC(=O)C=CC1=C(C)CCCC1(C)C
inactive: [1] | [2] | [3] | [4]
